Source: ChEMBL document CHEMBL2016480, “Structure-based ligand design of novel bacterial RNA polymerase inhibitors” (ACS Med Chem Lett, 2011)
Values after ≈ are worked out from the molar mass of the structure shown.

system: Staphylococcus aureus; assay: Antibacterial activity against Staphylococcus aureus SH1000 expressing rsbU gene in the presence of polymyxin B nonapeptide; format: functional
How it was run: (§1)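 MICs by standard susceptibility testing per British Society for Antimicrobial Chemotherapy guidelines, run in triplicate. For the PMBN lines, tests were repeated with polymyxin B nonapeptide added as an outer-membrane permeabilizer.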

SMILES | MIC [µg/mL]
NS(=O)(=O)c1ccc(C(=O)Nc2cnc3ccccc3c2)cc1 | > 256
NS(=O)(=O)c1ccc(C(=O)Nc2ccc(N3CCCC3)nc2)cc1 | > 256
NS(=O)(=O)c1ccc(NC(=O)c2ccc(-n3cncn3)nc2)cc1 | > 256
NS(=O)(=O)c1ccc(C(=O)Nc2ccc(-c3ccccc3)nc2)cc1 | > 256
N#Cc1ccc(C(=O)Nc2ccc(-n3cncn3)nc2)cc1 | > 256
NS(=O)(=O)c1ccc(C(=O)Nc2ccc(-n3ccnc3)nc2)cc1 | > 256
CCCC/C(C)=C/C=C(\C)C(=O)c1c(O)cc([C@H](C)CC/C=C/NC(=O)OC)oc1=O [MYXOPYRONIN B] | > 256
O=C(O)c1ccc(C(=O)Nc2ccc(-n3ccnc3)nc2)cc1 | > 256
N#Cc1ccc(C(=O)Nc2ccc(-c3ccccc3)nc2)cc1 | > 256
COC(=O)c1ccc(C(=O)Nc2ccc(-n3ccnc3)nc2)cc1 | > 256
NS(=O)(=O)c1ccc(C(=O)Nc2cccnc2)cc1 | > 256
NC(=O)c1ccc(C(=O)Nc2ccc(-n3ccnc3)nc2)cc1 | > 256

system: Saccharomyces cerevisiae; assay: Inhibition of yeast RNA polymerase 2 at 100 uM
How it was run: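 Selectivity assay against yeast RNA polymerase II. Activity was reported as percentage inhibition at 100 μM compound.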

SMILES | inhibition [%]
N#Cc1ccc(C(=O)Nc2ccc(-n3cncn3)nc2)cc1 | 12
NS(=O)(=O)c1ccc(C(=O)Nc2ccc(-n3ccnc3)nc2)cc1 | 14.7
NC(=O)c1ccc(C(=O)Nc2ccc(-n3ccnc3)nc2)cc1 | 10.5

system: not listed separately; assay: Inhibition of Escherichia coli DNA dependent RNA polymerase assessed as inhibition of [14C]UTP incorporation after 15 mins by liquid scintillation counting

SMILES | IC50 [µM]
CCCC/C(C)=C/C=C(\C)C(=O)c1c(O)cc([C@H](C)CC/C=C/NC(=O)OC)oc1=O [MYXOPYRONIN B] | 0.92

system: Escherichia coli; assay: Antibacterial activity against kanamycin-resistant,acrAB::Tn903 deficient Escherichia coli SM1411 expressing lacI3, lacZ118, proB, trp, nalA, rpsL; format: functional

SMILES | MIC [µg/mL]
NS(=O)(=O)c1ccc(C(=O)Nc2cnc3ccccc3c2)cc1 | > 256
NS(=O)(=O)c1ccc(C(=O)Nc2ccc(N3CCCC3)nc2)cc1 | > 256
NS(=O)(=O)c1ccc(NC(=O)c2ccc(-n3cncn3)nc2)cc1 | > 256
NS(=O)(=O)c1ccc(C(=O)Nc2ccc(-c3ccccc3)nc2)cc1 | > 256
N#Cc1ccc(C(=O)Nc2ccc(-n3cncn3)nc2)cc1 | > 256
NS(=O)(=O)c1ccc(C(=O)Nc2ccc(-n3ccnc3)nc2)cc1 | > 256
CCCC/C(C)=C/C=C(\C)C(=O)c1c(O)cc([C@H](C)CC/C=C/NC(=O)OC)oc1=O [MYXOPYRONIN B] | > 256
O=C(O)c1ccc(C(=O)Nc2ccc(-n3ccnc3)nc2)cc1 | > 256
N#Cc1ccc(C(=O)Nc2ccc(-c3ccccc3)nc2)cc1 | > 256
COC(=O)c1ccc(C(=O)Nc2ccc(-n3ccnc3)nc2)cc1 | > 256
NS(=O)(=O)c1ccc(C(=O)Nc2cccnc2)cc1 | > 256
NC(=O)c1ccc(C(=O)Nc2ccc(-n3ccnc3)nc2)cc1 | > 256

system: not listed separately; assay: Inhibition of chymotrypsin at 100 uM
How it was run: (§2)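 Counter-screens for promiscuous inhibition using malate dehydrogenase and chymotrypsin enzyme assays. Activity was reported as percentage inhibition at 100 μM compound.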

SMILES | inhibition [%]
N#Cc1ccc(C(=O)Nc2ccc(-n3cncn3)nc2)cc1 | 0
NS(=O)(=O)c1ccc(C(=O)Nc2ccc(-n3ccnc3)nc2)cc1 | 0
NC(=O)c1ccc(C(=O)Nc2ccc(-n3ccnc3)nc2)cc1 | 0.1

system: not listed separately; assay: Inhibition of malate dehydrogenase at 100 uM; how it was run: as §2

SMILES | inhibition [%]
N#Cc1ccc(C(=O)Nc2ccc(-n3cncn3)nc2)cc1 | 0
NS(=O)(=O)c1ccc(C(=O)Nc2ccc(-n3ccnc3)nc2)cc1 | 0.5
NC(=O)c1ccc(C(=O)Nc2ccc(-n3ccnc3)nc2)cc1 | 0

system: Staphylococcus aureus; assay: Antibacterial activity against Staphylococcus aureus; format: functional

SMILES | MIC [µg/mL]
CCCC/C(C)=C/C=C(\C)C(=O)c1c(O)cc([C@H](C)CC/C=C/NC(=O)OC)oc1=O [MYXOPYRONIN B] | 1 (≈ 2.32 µM)

system: Escherichia coli; assay: Antibacterial activity against Escherichia coli 1411 expressing lacI3, lacZ118, proB, trp, nalA, rpsL; format: functional; how it was run: as §1

SMILES | MIC [µg/mL]
NS(=O)(=O)c1ccc(C(=O)Nc2cnc3ccccc3c2)cc1 | > 256
NS(=O)(=O)c1ccc(C(=O)Nc2ccc(N3CCCC3)nc2)cc1 | > 256
NS(=O)(=O)c1ccc(NC(=O)c2ccc(-n3cncn3)nc2)cc1 | > 256
NS(=O)(=O)c1ccc(C(=O)Nc2ccc(-c3ccccc3)nc2)cc1 | > 256
N#Cc1ccc(C(=O)Nc2ccc(-n3cncn3)nc2)cc1 | > 256
NS(=O)(=O)c1ccc(C(=O)Nc2ccc(-n3ccnc3)nc2)cc1 | > 256
CCCC/C(C)=C/C=C(\C)C(=O)c1c(O)cc([C@H](C)CC/C=C/NC(=O)OC)oc1=O [MYXOPYRONIN B] | > 256
O=C(O)c1ccc(C(=O)Nc2ccc(-n3ccnc3)nc2)cc1 | > 256
N#Cc1ccc(C(=O)Nc2ccc(-c3ccccc3)nc2)cc1 | > 256
COC(=O)c1ccc(C(=O)Nc2ccc(-n3ccnc3)nc2)cc1 | > 256
NS(=O)(=O)c1ccc(C(=O)Nc2cccnc2)cc1 | > 256
NC(=O)c1ccc(C(=O)Nc2ccc(-n3ccnc3)nc2)cc1 | > 256

system: not listed separately; assay: Inhibition of Escherichia coli DNA dependent RNA polymerase after 2 hrs by SYBR Green-based spectrophotometric analysis
How it was run: (§3)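 In vitro transcription assay with E. coli RNA polymerase on a Kool NC-45 RNAP template. Activity was reported as IC50 or as percentage inhibition at 100 μM compound.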

SMILES | IC50 [µM]
N#Cc1ccc(C(=O)Nc2ccc(-n3cncn3)nc2)cc1 | 9.9
NS(=O)(=O)c1ccc(C(=O)Nc2ccc(-n3ccnc3)nc2)cc1 | 18.9
CCCC/C(C)=C/C=C(\C)C(=O)c1c(O)cc([C@H](C)CC/C=C/NC(=O)OC)oc1=O [MYXOPYRONIN B] | 46.5
NC(=O)c1ccc(C(=O)Nc2ccc(-n3ccnc3)nc2)cc1 | 11.9

system: Staphylococcus aureus; assay: Antibacterial activity against Staphylococcus aureus SH1000 expressing rsbU gene; format: functional; how it was run: as §1

SMILES | MIC [µg/mL]
NS(=O)(=O)c1ccc(C(=O)Nc2cnc3ccccc3c2)cc1 | > 256
NS(=O)(=O)c1ccc(C(=O)Nc2ccc(N3CCCC3)nc2)cc1 | > 256
NS(=O)(=O)c1ccc(NC(=O)c2ccc(-n3cncn3)nc2)cc1 | > 256
NS(=O)(=O)c1ccc(C(=O)Nc2ccc(-c3ccccc3)nc2)cc1 | > 256
N#Cc1ccc(C(=O)Nc2ccc(-n3cncn3)nc2)cc1 | > 256
NS(=O)(=O)c1ccc(C(=O)Nc2ccc(-n3ccnc3)nc2)cc1 | > 256
CCCC/C(C)=C/C=C(\C)C(=O)c1c(O)cc([C@H](C)CC/C=C/NC(=O)OC)oc1=O [MYXOPYRONIN B] | > 256
O=C(O)c1ccc(C(=O)Nc2ccc(-n3ccnc3)nc2)cc1 | > 256
N#Cc1ccc(C(=O)Nc2ccc(-c3ccccc3)nc2)cc1 | > 256
COC(=O)c1ccc(C(=O)Nc2ccc(-n3ccnc3)nc2)cc1 | > 256
NS(=O)(=O)c1ccc(C(=O)Nc2cccnc2)cc1 | > 256
NC(=O)c1ccc(C(=O)Nc2ccc(-n3ccnc3)nc2)cc1 | > 256

system: Bacillus subtilis; assay: Antibacterial activity against Bacillus subtilis 1S34 in the presence of polymyxin B nonapeptide; format: functional; how it was run: as §1

SMILES | MIC [µg/mL]
NS(=O)(=O)c1ccc(C(=O)Nc2cnc3ccccc3c2)cc1 | > 256
NS(=O)(=O)c1ccc(C(=O)Nc2ccc(N3CCCC3)nc2)cc1 | > 256
NS(=O)(=O)c1ccc(NC(=O)c2ccc(-n3cncn3)nc2)cc1 | > 256
NS(=O)(=O)c1ccc(C(=O)Nc2ccc(-c3ccccc3)nc2)cc1 | > 256
N#Cc1ccc(C(=O)Nc2ccc(-n3cncn3)nc2)cc1 | > 256
NS(=O)(=O)c1ccc(C(=O)Nc2ccc(-n3ccnc3)nc2)cc1 | > 256
CCCC/C(C)=C/C=C(\C)C(=O)c1c(O)cc([C@H](C)CC/C=C/NC(=O)OC)oc1=O [MYXOPYRONIN B] | > 256
O=C(O)c1ccc(C(=O)Nc2ccc(-n3ccnc3)nc2)cc1 | > 256
N#Cc1ccc(C(=O)Nc2ccc(-c3ccccc3)nc2)cc1 | > 256
COC(=O)c1ccc(C(=O)Nc2ccc(-n3ccnc3)nc2)cc1 | > 256
NS(=O)(=O)c1ccc(C(=O)Nc2cccnc2)cc1 | > 256
NC(=O)c1ccc(C(=O)Nc2ccc(-n3ccnc3)nc2)cc1 | > 256

system: Escherichia coli; assay: Antibacterial activity against Escherichia coli 1411 expressing lacI3, lacZ118, proB, trp, nalA, rpsL in the presence of polymyxin B nonapeptide; format: functional; how it was run: as §1

SMILES | MIC [µg/mL]
NS(=O)(=O)c1ccc(C(=O)Nc2cnc3ccccc3c2)cc1 | > 256
NS(=O)(=O)c1ccc(C(=O)Nc2ccc(N3CCCC3)nc2)cc1 | > 256
NS(=O)(=O)c1ccc(NC(=O)c2ccc(-n3cncn3)nc2)cc1 | > 256
NS(=O)(=O)c1ccc(C(=O)Nc2ccc(-c3ccccc3)nc2)cc1 | > 256
N#Cc1ccc(C(=O)Nc2ccc(-n3cncn3)nc2)cc1 | > 256
NS(=O)(=O)c1ccc(C(=O)Nc2ccc(-n3ccnc3)nc2)cc1 | > 256
CCCC/C(C)=C/C=C(\C)C(=O)c1c(O)cc([C@H](C)CC/C=C/NC(=O)OC)oc1=O [MYXOPYRONIN B] | > 256
O=C(O)c1ccc(C(=O)Nc2ccc(-n3ccnc3)nc2)cc1 | > 256
N#Cc1ccc(C(=O)Nc2ccc(-c3ccccc3)nc2)cc1 | > 256
COC(=O)c1ccc(C(=O)Nc2ccc(-n3ccnc3)nc2)cc1 | > 256
NS(=O)(=O)c1ccc(C(=O)Nc2cccnc2)cc1 | > 256
NC(=O)c1ccc(C(=O)Nc2ccc(-n3ccnc3)nc2)cc1 | > 256

system: Escherichia coli; assay: Antibacterial activity against kanamycin-resistant,acrAB::Tn903 deficient Escherichia coli SM1411 expressing lacI3, lacZ118, proB, trp, nalA, rpsL in the presence of polymyxin B nonapeptide; format: functional

SMILES | MIC [µg/mL]
NS(=O)(=O)c1ccc(C(=O)Nc2cnc3ccccc3c2)cc1 | > 256
NS(=O)(=O)c1ccc(C(=O)Nc2ccc(N3CCCC3)nc2)cc1 | > 256
NS(=O)(=O)c1ccc(NC(=O)c2ccc(-n3cncn3)nc2)cc1 | > 256
NS(=O)(=O)c1ccc(C(=O)Nc2ccc(-c3ccccc3)nc2)cc1 | > 256
N#Cc1ccc(C(=O)Nc2ccc(-n3cncn3)nc2)cc1 | > 256
NS(=O)(=O)c1ccc(C(=O)Nc2ccc(-n3ccnc3)nc2)cc1 | > 256
CCCC/C(C)=C/C=C(\C)C(=O)c1c(O)cc([C@H](C)CC/C=C/NC(=O)OC)oc1=O [MYXOPYRONIN B] | > 256
O=C(O)c1ccc(C(=O)Nc2ccc(-n3ccnc3)nc2)cc1 | > 256
N#Cc1ccc(C(=O)Nc2ccc(-c3ccccc3)nc2)cc1 | > 256
COC(=O)c1ccc(C(=O)Nc2ccc(-n3ccnc3)nc2)cc1 | > 256
NS(=O)(=O)c1ccc(C(=O)Nc2cccnc2)cc1 | > 256
NC(=O)c1ccc(C(=O)Nc2ccc(-n3ccnc3)nc2)cc1 | > 256

system: Escherichia coli; assay: Inhibition of Escherichia coli DNA dependent RNA polymerase at 100 uM after 2 hrs by SYBR Green-based spectrophotometric analysis; how it was run: as §3

SMILES | inhibition [%]
NS(=O)(=O)c1ccc(C(=O)Nc2cnc3ccccc3c2)cc1 | 0
NS(=O)(=O)c1ccc(C(=O)Nc2ccc(N3CCCC3)nc2)cc1 | 17.9
NS(=O)(=O)c1ccc(NC(=O)c2ccc(-n3cncn3)nc2)cc1 | 0
NS(=O)(=O)c1ccc(C(=O)Nc2ccc(-c3ccccc3)nc2)cc1 | 32.9
O=C(O)c1ccc(C(=O)Nc2ccc(-n3ccnc3)nc2)cc1 | 0
N#Cc1ccc(C(=O)Nc2ccc(-c3ccccc3)nc2)cc1 | 10.9
COC(=O)c1ccc(C(=O)Nc2ccc(-n3ccnc3)nc2)cc1 | 0
NS(=O)(=O)c1ccc(C(=O)Nc2cccnc2)cc1 | 0

system: Bacillus subtilis; assay: Antibacterial activity against Bacillus subtilis 1S34; format: functional; how it was run: as §1

SMILES | MIC [µg/mL]
NS(=O)(=O)c1ccc(C(=O)Nc2cnc3ccccc3c2)cc1 | > 256
NS(=O)(=O)c1ccc(C(=O)Nc2ccc(N3CCCC3)nc2)cc1 | > 256
NS(=O)(=O)c1ccc(NC(=O)c2ccc(-n3cncn3)nc2)cc1 | > 256
NS(=O)(=O)c1ccc(C(=O)Nc2ccc(-c3ccccc3)nc2)cc1 | > 256
N#Cc1ccc(C(=O)Nc2ccc(-n3cncn3)nc2)cc1 | > 256
NS(=O)(=O)c1ccc(C(=O)Nc2ccc(-n3ccnc3)nc2)cc1 | > 256
CCCC/C(C)=C/C=C(\C)C(=O)c1c(O)cc([C@H](C)CC/C=C/NC(=O)OC)oc1=O [MYXOPYRONIN B] | > 256
O=C(O)c1ccc(C(=O)Nc2ccc(-n3ccnc3)nc2)cc1 | > 256
N#Cc1ccc(C(=O)Nc2ccc(-c3ccccc3)nc2)cc1 | > 256
COC(=O)c1ccc(C(=O)Nc2ccc(-n3ccnc3)nc2)cc1 | > 256
NS(=O)(=O)c1ccc(C(=O)Nc2cccnc2)cc1 | > 256
NC(=O)c1ccc(C(=O)Nc2ccc(-n3ccnc3)nc2)cc1 | > 256
